Data on 14 compounds can be found in ChEMBL document CHEMBL5678813, “Optimization of a novel series of N-phenylindoline-5-sulfonamide-based acyl CoA:monoacylglycerol acyltransferase-2 inhibitors: Mitigation of CYP3A4 time-dependent inhibition and phototoxic liabilities” (Bioorg Med Chem, 2015).

Series [1] addresses 2-acylglycerol O-acyltransferase 2 (Homo sapiens, UniProt Q3SYC2). Put plainly: Inhibition of N-terminal FLAG-tagged full-length human MGAT2 expressed in human FreeStyle 293-F cell membrane using 13Cx18oleoyl-CoA and 2-oleoyl-glycerol as substrate preincubated for 60 mins followed by substrate addition and measured after 30 mins by RapidFire mass spectrometric analysis. It counts as cell membranes. An outline of the steps: (§1)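 FreeStyle293 cells transfected and harvested after 2 days; total membranes isolated by ultracentrifugation. Reaction started with 13C18 oleoyl-CoA and 2-oleoyl-glycerol (20 µM each), run 30 min at room temperature. Stopped with acetonitrile/formic acid containing 1,2-dioleoyl-glycerol; read by RapidFire/MS.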

Series [2] can be described thus: 1-Octanol/aqueous buffer partition coefficient, logD of the compound at pH 7.4 by HPLC analysis. It counts as physicochemical.
The test system of series [3] is NIH3T3. Put plainly: Cytotoxicity against BALB/c mouse 3T3 cells assessed as reduction in cell viability at 6.25 uM incubated for 1 hrs in absence of UV irradiation by Celltiter-Glo assay relative to control. The format is toxicity, cell-based. Particulars: nih3t3, 1 h; call rule not given here. An outline of the steps: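 BALB/c 3T3 cells seeded at 2.5 × 10^3 cells/well and grown 1 day. Compound at 6.25 µM in EBSS with 1 mM HEPES, preincubated 1 h. Plate kept dark (–UV) while the paired plate was irradiated. Medium replaced, cultured 24 h more. Viability read as cellular ATP by CellTiter-Glo, % of 1% DMSO control; n = 3, mean ± SD.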

Series [4] deals with CYP3A4 (Homo sapiens, UniProt P08684). Put plainly: (§2) Time-dependent inhibition of CYP3A4 in human liver microsomes using testosterone as substrate assessed as remaining activity at 30 uM preincubated with compound in presence of NADPH-generating system followed by substrate addition by UPLC analysis relative to control. It counts as ADME, Microsome. The following applies: human liver microsomes, probe testosterone, read-out: Activity. An outline of the steps:
(§3)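 Compound at 30 µM preincubated at 37 °C with human liver microsomes in pH 7.4 phosphate buffer plus an NADPH-generating system. CYP3A4 activity then measured as testosterone 6β-hydroxylation by UPLC, expressed as % of DMSO control. Remaining activity = preincubated activity ÷ non-preincubated activity × 100; n = 2.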
(Liver microsomes are a subcellular fraction often used to study metabolism.)

A short description of series [5]: AUC in mouse at 1 mg/kg, po administered as cassette dose by LC/MS/MS analysis. It counts as ADME, organism-based. The following applies: in vivo. An outline of the steps: (§4)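 Non-fasted mice dosed by cassette, iv 0.1 mg/kg or po 1 mg/kg suspended in 0.5% methylcellulose aqueous solution; plasma obtained from blood by centrifugation, deproteinized with acetonitrile, and compound concentrations measured by LC/MS/MS.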

A short description of series [6]: Total clearance in mouse at 0.1 mg/kg, iv administered as cassette dose by LC/MS/MS analysis. It counts as ADME, organism-based. Particulars: in vivo. An outline of the steps:
as §4

Series [7] in a line: Oral bioavailability in mouse at 1 mg/kg administered as cassette dose by LC/MS/MS analysis. The format is ADME, organism-based. Particulars: in vivo. An outline of the steps:
as §4

Series [8] can be described thus: Volume of distribution at steady state in mouse at 0.1 mg/kg, iv administered as cassette dose by LC/MS/MS analysis. It counts as ADME, organism-based. Particulars: in vivo, read-out: Vdss. An outline of the steps: as §4
A short description of series [9]: Permeability of compound at pH 7.4 by PAMPA assay. It counts as ADME. Particulars: read-out: permeability. An outline of the steps:
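Passive permeability measured by PAMPA at pH 7.4.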

The target in series [10] is 2-acylglycerol O-acyltransferase 2 (Mus musculus, UniProt Q80W94). Put plainly: Inhibition of N-terminal FLAG-tagged full-length mouse MGAT2 expressed in human FreeStyle 293-F cell membrane using 13Cx18oleoyl-CoA and 2-oleoyl-glycerol as substrate preincubated for 60 mins followed by substrate addition and measured after 30 mins by RapidFire mass spectrometric analysis. It counts as cell membranes. An outline of the steps:
as §1

Series [11] can be described thus: Metabolic stability in mouse liver microsomes assessed as intrinsic clearance at 1 uM incubated for 15 to 30 mins in presence of NADPH-generating system by LC/MS/MS analysis. Particulars: time 15-30 min, read-out: CLH. It counts as ADME, Microsome. An outline of the steps:
(§5)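 Compound at 1 µM with 0.2 mg/mL liver microsomal protein in 50 mM phosphate buffer pH 7.4. Reaction started by NADPH-generating system (5 mM MgCl2, 5 mM glucose-6-phosphate, 0.5 mM β-NADP+, 1.5 U/mL G6PDH). Stopped with acetonitrile at 15 and 30 min and analysed by LC/MS/MS. Velocity taken as slope of concentration–time plot.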

A short description of series [12]: MRT in mouse at 1 mg/kg, po administered as cassette dose by LC/MS/MS analysis. The following applies: in vivo. The format is ADME, organism-based. An outline of the steps:
as §4

Series [13] can be described thus: Metabolic stability in human liver microsomes assessed as intrinsic clearance at 1 uM incubated for 15 to 30 mins in presence of NADPH-generating system by LC/MS/MS analysis. The format is ADME, Microsome. The following applies: time 15-30 min, read-out: CLH. An outline of the steps: as §5
Series [14] has as its target Cytochrome P450 3A4 (Homo sapiens, UniProt P08684). The description is as §2. Particulars: microsomes, 30 µM. It counts as ADME, Microsome. An outline of the steps: as §3

The structures appear in SMILES notation.

CYP3A4, sequence (P08684 whole entry): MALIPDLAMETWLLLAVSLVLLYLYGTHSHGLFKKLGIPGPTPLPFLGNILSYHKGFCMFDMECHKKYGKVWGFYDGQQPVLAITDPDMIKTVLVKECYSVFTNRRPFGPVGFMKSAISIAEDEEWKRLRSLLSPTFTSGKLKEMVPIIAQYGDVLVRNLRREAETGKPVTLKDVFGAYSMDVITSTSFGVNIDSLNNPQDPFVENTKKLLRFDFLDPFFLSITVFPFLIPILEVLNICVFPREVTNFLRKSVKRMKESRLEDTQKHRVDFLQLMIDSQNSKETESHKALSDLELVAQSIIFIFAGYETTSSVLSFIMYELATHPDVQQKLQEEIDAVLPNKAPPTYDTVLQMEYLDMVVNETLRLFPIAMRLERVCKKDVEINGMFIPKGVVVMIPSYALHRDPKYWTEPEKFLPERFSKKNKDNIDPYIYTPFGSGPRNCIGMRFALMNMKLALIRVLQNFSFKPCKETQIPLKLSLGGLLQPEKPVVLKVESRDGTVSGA
2-acylglycerol O-acyltransferase 2 (Homo sapiens, UniProt Q3SYC2), sequence (Q3SYC2 whole entry): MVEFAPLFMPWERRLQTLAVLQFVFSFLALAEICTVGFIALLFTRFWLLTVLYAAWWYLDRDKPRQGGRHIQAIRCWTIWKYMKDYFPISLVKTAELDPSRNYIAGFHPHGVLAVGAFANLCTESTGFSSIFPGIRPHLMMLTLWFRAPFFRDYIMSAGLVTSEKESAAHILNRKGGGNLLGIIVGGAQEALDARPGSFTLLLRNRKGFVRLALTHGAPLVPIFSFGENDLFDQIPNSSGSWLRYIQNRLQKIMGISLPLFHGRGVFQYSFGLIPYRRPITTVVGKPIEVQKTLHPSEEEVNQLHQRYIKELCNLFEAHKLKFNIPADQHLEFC
2-acylglycerol O-acyltransferase 2 (Mus musculus, UniProt Q80W94), sequence (Q80W94 whole entry): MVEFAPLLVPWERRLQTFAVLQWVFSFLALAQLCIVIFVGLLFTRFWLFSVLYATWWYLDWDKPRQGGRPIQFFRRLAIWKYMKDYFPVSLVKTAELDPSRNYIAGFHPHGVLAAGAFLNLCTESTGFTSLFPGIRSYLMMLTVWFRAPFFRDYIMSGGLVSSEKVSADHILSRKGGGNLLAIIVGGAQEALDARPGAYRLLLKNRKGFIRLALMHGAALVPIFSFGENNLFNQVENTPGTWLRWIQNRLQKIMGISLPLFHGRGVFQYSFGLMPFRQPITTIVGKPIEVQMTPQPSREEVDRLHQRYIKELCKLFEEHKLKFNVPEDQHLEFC
Cytochrome P450 3A4, sequence (P08684 whole entry): as the sequence (P08684 whole entry) above

Take `O=C1CCCN1c1cc(S(=O)(=O)Nc2c(F)cc(Cl)cc2F)cc2c1N(c1ncc(-c3ccc(C(F)(F)F)cc3F)cn1)CC2`: in series [1], half-maximal inhibition (IC50) required 0.42 nM. Also, the logD in series [2] is 4.1. In [3], the Activity is on record as 98%.

The compound `O=C1CCCN1c1cc(S(=O)(=O)Nc2c(F)cc(Cl)cc2F)cc2c1N(C(=O)Nc1ccc(C(F)(F)F)cc1)CC2` yielded an IC50 in [1] of 30 nM. Further, in series [2], the logD was determined as 3.3. Further, the activity at 30 µM in series [4] was 89%.

With `Cc1cc(C(F)(F)F)nn1-c1cnc(N2CCc3cc(S(=O)(=O)Nc4c(F)cc(Cl)cc4F)cc(N4CCCC4=O)c32)nc1`, the IC50 in [1] stood at 2.1 nM; in series [10], 1.1 nM. In series [5], this compound registered an AUC of 1120 ng·h/mL. Also, the clearance in [6] was 7.85 mL/min/kg. The bioavailability in [7] was determined as 52%. In [2], this compound showed a logD of 2.9. Further, the Vd in [8] was 1.02 L/kg. In addition, in [3], the Activity stood at 112%. In series [9], the Papp is 18.5 ×10⁻⁶ cm/s. The microsomal CLint at 1 µM in series [11] was determined as 27 µL/min/mg. This compound gave a mean residence time MRT in series [12] of 2.6 h.

On to `Cn1nc(C(F)(F)F)cc1-c1cnc(N2CCc3cc(S(=O)(=O)Nc4c(F)cc(Cl)cc4F)cc(N4CCNC4=O)c32)nc1`, for which the IC50 in series [1] was found to be 3.7 nM; in [10], 1.9 nM. This compound had an AUC in series [5] of 72 ng·h/mL. Besides, the clearance in [6] was 39.5 mL/min/kg. Further, the bioavailability in [7] was found to be 16%. Also, in [2], the pH-dependent lipophilicity (logD) amounted to 2.7. Further, the Vd in series [8] came out at 1.96 L/kg. Besides, the Activity in series [3] is listed as 111%. The Papp in [9] amounted to 4 ×10⁻⁶ cm/s. Moreover, the microsomal CLint at 1 µM turned out to be 4 µL/min/mg in [13] and 33 µL/min/mg in [11]. The MRT in series [12] came out at 2.3 h.

As to `CC(=O)Nc1cc(S(=O)(=O)Nc2ccc(F)cc2F)cc2c1N(CCc1ccccc1)CC2`, half-maximal inhibition in [1] (IC50) was put at 1 nM. The activity at 30 µM in series [4] worked out at 13%.

As for `O=C1CCCN1c1cc(S(=O)(=O)Nc2c(F)cc(Cl)cc2F)cc2c1N(C(=O)OC1CCN(CC(F)(F)C(F)(F)F)CC1)CC2`, the concentration for half-maximal inhibition (IC50) in series [1] was 19 nM. In addition, the pH-dependent lipophilicity (logD) in [2] was found to be 3.8. The activity at 30 µM in series [4] was 82%.

Compound `O=C1CCCN1c1cc(S(=O)(=O)Nc2c(F)cc(Cl)cc2F)cc2c1N(c1ncc(-c3ccc(C(F)(F)F)cc3)cn1)CC2` yielded a half-inhibitory concentration (IC50) in series [1] of 0.69 nM. In addition, the logD in series [2] came to 3.8. Further, in series [14], the TDI entry is “Not Active”. Moreover, the Activity in series [3] is given as 105%.

As for `O=C1CCCN1c1cc(S(=O)(=O)Nc2ccc(F)cc2F)cc2c1N(C(=O)OC1CCN(CC(F)(F)C(F)(F)F)CC1)CC2`, half-maximal inhibition in [1] (IC50) required 4.1 nM. The compound also came in with a logD in series [2] of 3.7. Further, the activity at 30 µM in [4] worked out at 59%.

As for `O=C1CCCN1c1cc(S(=O)(=O)Nc2c(F)cc(Cl)cc2F)cc2c1N(c1ccc(-c3ccc(C(F)(F)F)cc3)cc1)CC2`, the IC50 in series [1] was 0.25 nM. In series [2], this compound returned a logD of 4.5. Further, the TDI entry in [14] is recorded as “Not Active”. In [3], the Activity was 95%.

The compound `O=C1CCCN1c1cc(S(=O)(=O)Nc2ccc(C(F)(F)F)cc2F)cc2c1N(C(=O)OC1CCN(CC(F)(F)C(F)(F)F)CC1)CC2` showed a half-inhibitory concentration (IC50) in [1] of 42 nM. Further, the pH-dependent lipophilicity (logD) in series [2] turned out to be 4.1. For the same compound, the activity at 30 µM in series [4] was 93%.

Compound `O=C1CCCN1c1cc(S(=O)(=O)Nc2ccc(F)cc2F)cc2c1N(C(=O)Nc1ccc(C(F)(F)F)cc1)CC2` displayed an IC50 in [1] of 3.4 nM. In series [4], the activity at 30 µM came to 43%.

As to `O=C1CCCN1c1cc(S(=O)(=O)Nc2c(F)cc(Cl)cc2F)cc2c1N(c1ncc(-n3cc(C(F)(F)F)cn3)cn1)CC2`, the IC50 in [1] was determined as 6.2 nM. The compound further yielded a log distribution coefficient (logD) in series [2] of 3.1. Moreover, the Activity in series [3] was found to be 109%.

For `O=C1CCCN1c1cc(S(=O)(=O)Nc2c(F)cc(Cl)cc2F)cc2c1N(c1ncc(-n3ccc(C(F)(F)F)n3)cn1)CC2`, half-maximal inhibition in series [1] (IC50) required 8.2 nM. The compound also gave a logD in series [2] of 3.1. Besides, in [3], the Activity stood at 105%.

For `O=C1CCCN1c1cc(S(=O)(=O)Nc2c(F)cc(F)cc2F)cc2c1N(C(=O)OC1CCN(CC(F)(F)C(F)(F)F)CC1)CC2`, the IC50 in [1] stood at 75 nM. The compound further yielded a logD in series [2] of 3.4. For the same compound, the activity at 30 µM in series [4] stood at 95%.

A word on the IC50: it is the concentration that inhibits the measured activity by half. The logD is the decadic logarithm of the distribution of all forms, ionised or not, between an organic phase and buffer at a given pH. By AUC is commonly meant concentration integrated over time. The term clearance denotes the volume of plasma or blood freed of the substance per unit of time. Read a high clearance as a high capacity for elimination. Broadly, the bioavailability is dose-corrected exposure relative to a reference, in per cent. Read a low bioavailability as poor availability. The MRT is a mean duration of stay, worked out from the concentration-time curve.
